Reference: ChEMBL document CHEMBL3526048, “In vitro metabolism of rivoglitazone, a novel peroxisome proliferator-activated receptor γ agonist, in rat, monkey, and human liver microsomes and freshly isolated hepatocytes” (Drug Metab Dispos, 2011)

Tests used:
Cytochrome P450 2C9 [1] = molecular target: T1, Cytochrome P450 2C9 (Homo sapiens, UniProt P11712); experiment: (§1) Activity of human CYP2C9 expressed in microsomes isolated from baculovirus infected insect cell assessed as enzyme-mediated 3-(4-((6-methoxy-1-methyl-1H-benzo[d]imidazol-2-yl)methoxy)phenyl)-2-(methylthio)propanamide formation at 20 uM after 2 hrs by radio-HPLC/LC-MS/MS analysis in presence of NADPH-generating system/SAM; assay type: ADME
Liver microsome [2] = experiment: Drug metabolism in Sprague-Dawley rat liver microsomes assessed as formation of 5-(4-((6-methoxy-1H-benzo[d]imidazol-2-yl)methoxy)benzyl)thiazolidine-2,4-dione at 20 uM after 2 hrs by radio-HPLC/LC-MS/MS analysis in presence of NADPH-generating system and NADPH-generating system/SAM; assay type: ADME
Liver microsome [3] = experiment: Drug metabolism in human liver microsomes assessed as formation of 2-((4-((2,4-dioxothiazolidin-5-yl)methyl)phenoxy)methyl)-1-methyl-1H-benzo[d]imidazol-6-yl hydrogen sulfate at 20 uM by radio-HPLC/LC-MS/MS analysis; assay type: ADME
Cytochrome P450 3A4 [4] = molecular target: T2, Cytochrome P450 3A4 (Homo sapiens, UniProt P08684); experiment: (§2) Activity of human CYP3A4 expressed in microsomes isolated from baculovirus infected insect cell assessed as enzyme-mediated 5-(4-((6-hydroxy-1-methyl-1H-benzo[d]imidazol-2-yl)methoxy)benzyl)thiazolidine-2,4-dione formation at 20 uM after 2 hrs by radio-HPLC/LC-MS/MS analysis in presence of NADPH-generating system and NADPH-generating system/SAM; assay type: ADME
Cytochrome P450 2C9 [5] = molecular target: T1, Cytochrome P450 2C9; experiment: as §2, with “CYP2C9” for “CYP3A4”; assay type: ADME
Liver microsome [6] = experiment: Drug metabolism in Sprague-Dawley rat liver microsomes assessed as formation of 3-(4-((6-methoxy-1-methyl-1H-benzo[d]imidazol-2-yl)methoxy)phenyl)-2-(methylsulfonyl)propanamide at 20 uM after 2 hrs by radio-HPLC/LC-MS/MS analysis in presence of NADPH-generating system/SAM; assay type: ADME
Cytochrome P450 3A4 [7] = molecular target: T2, Cytochrome P450 3A4; experiment: (§3) Activity of human CYP3A4 expressed in microsomes isolated from baculovirus infected insect cell assessed as enzyme-mediated (2S,3S,4S,5R,6R)-6-((1-carboxy-2-(4-((6-methoxy-1-methyl-1H-benzo[d]imidazol-2-yl)methoxy)phenyl)ethylthio)carbonylamino)-3,4,5-trihydroxytetrahydro-2H-pyran-2-carboxylic acid formation at 20 uM after 2 hrs by radio-HPLC/LC-MS/MS analysis in presence of NADPH-generating system/SAM; assay type: ADME
[8] = Drug metabolism in cynomolgus monkey liver microsomes assessed as formation of 5-hydroxy-5-(4-((6-methoxy-1-methyl-1H-benzo[d]imidazol-2-yl)methoxy)benzyl)thiazolidine-2,4-dione at 20 uM after 2 hrs by radio-HPLC/LC-MS/MS analysis in presence of NADPH-generating system and NADPH-generating system/SAM; assay type: ADME, Macaca fascicularis
[9] = molecular target: T3, UDP-glucuronosyltransferase 1A3 (Homo sapiens, UniProt P35503); experiment: as §1, with “human UGT1A3” for “human CYP2C9”, “after 4” for “after 2”, “system/SAM in presence of UDPGA and UDPGA/SAM” for “system/SAM”; assay type: ADME
T3 sequence (P35503 whole entry): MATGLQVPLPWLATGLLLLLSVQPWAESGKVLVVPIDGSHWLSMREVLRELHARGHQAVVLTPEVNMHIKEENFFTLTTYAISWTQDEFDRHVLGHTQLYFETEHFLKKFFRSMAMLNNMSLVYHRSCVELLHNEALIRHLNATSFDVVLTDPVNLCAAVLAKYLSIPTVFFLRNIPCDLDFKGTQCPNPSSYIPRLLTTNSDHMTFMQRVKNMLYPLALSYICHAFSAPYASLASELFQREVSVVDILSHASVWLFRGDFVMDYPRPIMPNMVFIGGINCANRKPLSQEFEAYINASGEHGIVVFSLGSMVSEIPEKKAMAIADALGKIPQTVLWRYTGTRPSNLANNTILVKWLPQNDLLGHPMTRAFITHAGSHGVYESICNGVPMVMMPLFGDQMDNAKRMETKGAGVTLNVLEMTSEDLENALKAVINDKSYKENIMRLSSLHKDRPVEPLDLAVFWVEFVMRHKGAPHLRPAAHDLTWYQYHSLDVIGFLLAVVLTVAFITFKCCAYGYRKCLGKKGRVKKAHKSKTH

Cytochrome P450 2D6 = Cytochrome P450 2D6 (Homo sapiens, UniProt P10635); experiment: Activity of human CYP2D6 expressed in microsomes isolated from baculovirus infected insect cell assessed as enzyme-mediated 5-hydroxy-5-(4-((6-methoxy-1-methyl-1H-benzo[d]imidazol-2-yl)methoxy)benzyl)thiazolidine-2,4-dione formation at 20 uM after 2 hrs by radio-HPLC/LC-MS/MS analysis in presence of NADPH-generating system and NADPH-generating system/SAM; assay type: ADME
[10] = Drug metabolism in po dosed monkey bile assessed as formation of 5-(4-((6-methoxy-1H-benzo[d]imidazol-2-yl)methoxy)benzyl)thiazolidine-2,4-dione; assay type: ADME, organism-based, Macaca mulatta; settings: rhesus monkey, in vivo
Cytochrome P450 2C19 = Cytochrome P450 2C19 (Homo sapiens, UniProt P33261); experiment: as §3, with “CYP2C19” for “CYP3A4”; assay type: ADME
Cytochrome P450 1A2 [11] = molecular target: T4, Cytochrome P450 1A2 (Homo sapiens, UniProt P05177); experiment: Activity of human CYP1A2 expressed in microsomes isolated from baculovirus infected insect cell assessed as enzyme-mediated 2-((4-((2,4-dioxothiazolidin-5-yl)methyl)phenoxy)methyl)-1-methyl-1H-benzo[d]imidazol-6-yl hydrogen sulfate formation at 20 uM after 2 hrs by radio-HPLC/LC-MS/MS analysis; assay type: ADME
T4 sequence (P05177 whole entry): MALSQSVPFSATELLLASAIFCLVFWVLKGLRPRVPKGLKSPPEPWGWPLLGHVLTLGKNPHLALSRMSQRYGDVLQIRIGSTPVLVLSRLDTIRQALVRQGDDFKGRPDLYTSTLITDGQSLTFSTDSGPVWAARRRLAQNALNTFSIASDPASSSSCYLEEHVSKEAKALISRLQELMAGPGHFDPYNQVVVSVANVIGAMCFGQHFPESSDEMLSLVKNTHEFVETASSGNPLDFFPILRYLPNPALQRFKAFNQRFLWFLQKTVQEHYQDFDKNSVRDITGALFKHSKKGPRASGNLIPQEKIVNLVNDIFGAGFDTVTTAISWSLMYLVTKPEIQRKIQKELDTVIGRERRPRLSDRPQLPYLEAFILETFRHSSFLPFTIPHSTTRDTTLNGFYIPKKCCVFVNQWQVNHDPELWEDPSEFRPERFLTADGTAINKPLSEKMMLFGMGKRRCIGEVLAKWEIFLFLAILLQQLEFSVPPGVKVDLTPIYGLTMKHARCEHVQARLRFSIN
Summary of the method: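 Baculovirus/insect-cell microsomes expressing single human CYPs, 1 mg/ml protein, with 50 mM potassium phosphate (pH 7.4) or 100 mM Tris-HCl (pH 7.5). NADPH-generating system: 2 mM NADP⁺, 20 mM glucose 6-phosphate, 2 units/ml G6PDH, 10 mM MgCl₂. [¹⁴C]rivoglitazone at 20 μM, 2 h at 37°C with shaking. Control used insect-cell control supersomes. Stopped with acetonitrile; supernatant concentrated under nitrogen; metabolites analysed by radio-HPLC, LC-MS and LC-MS/MS.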

Cytochrome P450 1A2 [12] = molecular target: T4, Cytochrome P450 1A2; experiment: Activity of human CYP1A2 expressed in microsomes isolated from baculovirus infected insect cell assessed as enzyme-mediated 3-(4-((6-methoxy-1-methyl-1H-benzo[d]imidazol-2-yl)methoxy)phenyl)-2-(methylthio)propanoic acid formation at 20 uM after 2 hrs by radio-HPLC/LC-MS/MS analysis in presence of NADPH-generating system/SAM and UDPGA/SAM; assay type: ADME
[13] = Drug level in cynomolgus monkey liver microsomes treated with [14C]-rivoglitazone at 20 uM after 2 to 4 hrs by radio-HPLC/LC-MS/MS analysis in presence of UDPGA, UDPGA/SAM and NADPH-generating system; assay type: ADME, Macaca fascicularis

T1 sequence (P11712 whole entry): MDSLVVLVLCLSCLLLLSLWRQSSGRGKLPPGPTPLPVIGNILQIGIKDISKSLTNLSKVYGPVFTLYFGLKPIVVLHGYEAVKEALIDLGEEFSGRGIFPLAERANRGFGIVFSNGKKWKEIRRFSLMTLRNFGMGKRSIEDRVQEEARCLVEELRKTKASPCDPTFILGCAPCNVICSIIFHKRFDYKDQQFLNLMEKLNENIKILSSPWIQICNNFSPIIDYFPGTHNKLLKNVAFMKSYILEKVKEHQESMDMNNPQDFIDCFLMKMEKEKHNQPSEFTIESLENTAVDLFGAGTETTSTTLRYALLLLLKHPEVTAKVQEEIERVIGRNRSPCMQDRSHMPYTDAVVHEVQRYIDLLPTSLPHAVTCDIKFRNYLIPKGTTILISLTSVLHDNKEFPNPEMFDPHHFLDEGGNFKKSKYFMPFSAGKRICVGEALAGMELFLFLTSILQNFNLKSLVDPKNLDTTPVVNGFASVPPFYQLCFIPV
T2 sequence (P08684 whole entry): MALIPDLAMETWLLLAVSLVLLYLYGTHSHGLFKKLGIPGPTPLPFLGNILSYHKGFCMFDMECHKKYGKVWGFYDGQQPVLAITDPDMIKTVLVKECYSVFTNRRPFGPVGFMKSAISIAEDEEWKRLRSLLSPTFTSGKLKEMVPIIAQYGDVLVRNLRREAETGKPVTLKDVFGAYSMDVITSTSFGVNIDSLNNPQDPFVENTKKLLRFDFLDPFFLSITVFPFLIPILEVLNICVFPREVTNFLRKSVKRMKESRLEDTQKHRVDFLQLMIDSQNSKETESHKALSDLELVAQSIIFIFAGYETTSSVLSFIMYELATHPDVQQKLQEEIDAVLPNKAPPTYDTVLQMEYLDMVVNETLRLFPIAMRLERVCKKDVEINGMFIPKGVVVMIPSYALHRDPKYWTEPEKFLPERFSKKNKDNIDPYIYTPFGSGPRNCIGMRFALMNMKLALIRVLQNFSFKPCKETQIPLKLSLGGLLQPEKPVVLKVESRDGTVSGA
Cytochrome P450 2C19, sequence (P33261 whole entry): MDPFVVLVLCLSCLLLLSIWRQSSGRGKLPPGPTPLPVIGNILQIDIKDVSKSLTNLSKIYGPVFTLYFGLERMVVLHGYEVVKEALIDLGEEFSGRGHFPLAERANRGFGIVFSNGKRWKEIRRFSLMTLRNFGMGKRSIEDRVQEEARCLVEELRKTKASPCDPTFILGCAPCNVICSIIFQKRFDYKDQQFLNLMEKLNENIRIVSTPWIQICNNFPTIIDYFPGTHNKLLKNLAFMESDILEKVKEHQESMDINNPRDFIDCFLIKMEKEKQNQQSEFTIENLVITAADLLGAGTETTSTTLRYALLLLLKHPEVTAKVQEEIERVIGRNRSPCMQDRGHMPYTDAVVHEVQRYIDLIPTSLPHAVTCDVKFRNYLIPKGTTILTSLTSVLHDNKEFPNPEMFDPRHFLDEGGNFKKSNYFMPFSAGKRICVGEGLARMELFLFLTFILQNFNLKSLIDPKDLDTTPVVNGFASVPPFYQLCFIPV
Cytochrome P450 2D6, sequence (P10635 whole entry): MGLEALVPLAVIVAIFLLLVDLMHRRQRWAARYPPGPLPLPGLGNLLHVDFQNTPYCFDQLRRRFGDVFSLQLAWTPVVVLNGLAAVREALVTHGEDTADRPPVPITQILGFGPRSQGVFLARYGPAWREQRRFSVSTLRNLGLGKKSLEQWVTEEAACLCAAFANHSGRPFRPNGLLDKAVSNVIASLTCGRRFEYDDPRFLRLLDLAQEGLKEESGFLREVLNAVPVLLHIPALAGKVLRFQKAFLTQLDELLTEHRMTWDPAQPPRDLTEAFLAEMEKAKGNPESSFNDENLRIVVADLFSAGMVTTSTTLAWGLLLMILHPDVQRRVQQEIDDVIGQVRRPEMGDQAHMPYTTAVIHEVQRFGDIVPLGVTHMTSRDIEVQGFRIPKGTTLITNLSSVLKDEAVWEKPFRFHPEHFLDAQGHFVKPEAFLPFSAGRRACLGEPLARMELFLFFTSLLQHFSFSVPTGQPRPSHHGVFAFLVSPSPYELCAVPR

Row | Drug metabolism (Cytochrome P450 2C9 [1]) | Drug metabolism (Liver microsome [2]) | Drug metabolism (Liver microsome [3]) | Drug metabolism (Cytochrome P450 3A4 [4]) | Drug metabolism (Cytochrome P450 2C9 [5]) | Drug metabolism (Liver microsome [6]) | Drug metabolism (Cytochrome P450 3A4 [7]) | Drug metabolism [8] | Drug metabolism [9] | Drug metabolism (Cytochrome P450 2D6) | Drug metabolism [10] | Drug metabolism (Cytochrome P450 2C19) | Drug metabolism (Cytochrome P450 1A2 [11]) | Drug metabolism (Cytochrome P450 1A2 [12]) | Drug metabolism [13] | Compound
1 | metabolite_not_detected | metabolite_detected | metabolite_not_detected | metabolite_detected | metabolite_detected | metabolite_detected | metabolite_not_detected | metabolite_detected | metabolite_not_detected | metabolite_detected | metabolite_detected | metabolite_not_detected | metabolite_not_detected | metabolite_not_detected |  | COc1ccc2nc(COc3ccc(C[14CH]4SC(=O)NC4=O)cc3)n(C)c2c1.Cl (racemic)
2 |  |  |  |  |  |  |  |  |  |  |  |  |  |  | metabolite_detected | COc1ccc2nc(COc3ccc(CC(S)C(=O)O)cc3)n(C)c2c1 (stereo not given)
